Rows were chosen to be rich in hits. Some 4.4% of all compounds tested hit in one or more screens of this group.
HTR2A ag: mouse HTR2A agonism via beta-arrestin recruitment; CHO-K1 mHTR2A beta-arrestin complementation, luminescence; percent of 30 µM serotonin response; P35363; 360,000 tested, 0.66% active; activation, % at 7.6 µM; AID 624169;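 active means activation above a run cutoff, the mean activation of all tested compounds plus 3 SD, cut at about 14% in these data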;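 further: 0% = plate median of compound wells and 100% = 30 µM serotonin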
MsrA inh: inhibitors of bovine MsrA; purified bovine MsrA, absorbance read-out; inhibition, % at 15.5 µM; 360,000 tested, 0.75% active; AID 651718; in the data active means inhibition above about 4.5%;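 further: 0% = vehicle wells with enzyme and 100% = reference inhibitor wells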
MsrA act: bovine methionine sulfoxide reductase A activation; purified bovine MsrA, absorbance read-out; activation, % at 10.6 µM; 360,000 tested, 0.3% active; AID 602163; in the data active means activation above about 7.5%;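 further: 0% = vehicle and 100% = reference activator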
TbMetRS inhib: Trypanosoma brucei MetRS inhibition. purified T. brucei MetRS, ATP depletion, Kinase-Glo luminescence. inhibition, % at 11.9 µM. 360,000 tested, 0.4% active;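 active means inhibition above a per-plate cutoff of the control wells' mean inhibition plus 3 SD, cut at about 5.5% in these data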;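 further: 0% = DMSO wells median and 100% = median of wells with control inhibitor compound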
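Material – parasite MetRS enzyme · Medium – HEPES-MgCl2-KCl buffer plus DTT, spermine, BSA, pyrophosphatase · Reagent – ATP, methionine and E. coli bulk tRNA substrates · Times – 15 min enzyme-compound preincubation, 2 h reaction, 10 min detection, 25 °C · Measured by – luminescence of leftover ATP · Evaluation – percent inhibition relative to median high and low control wells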
AHR activator: activates the human aryl hydrocarbon receptor; P35869; AHR-responsive luciferase reporter cells, luminescence; activation, % at 5 µM; 320,000 tested, 2.5% active; AID 2796; in the data active means activation above about 47%;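 further: 0% = vehicle wells and 100% = reference agonist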
AI-2 QS modul: Vibrio harveyi AI-2 quorum sensing modulation; Vibrio harveyi JMH597 AI-2 luminescence/OD600 ratio, 9 h; hits give low values; strain lacks LuxN and CqsS sensors; 0 = neutral-control median; activity change, % at 7.5 µM; AID 2094; 300,000 tested, 0.4% active; in the data active means activity change below about -75%, passing the limit was not always enough;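 further: luminescence divided by OD600 gain over 9 h not by final OD600 alone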
The depositor's hits bear a star; / = no result shown.

SMILES	HTR2A ag	MsrA inh	MsrA act	TbMetRS inhib	AHR activator	AI-2 QS modul
CC1(C(=O)NCc2ccccc2)CSCC(=O)N1CCc1c[nH]c2ccccc12 (centres undefined)	-3.0	-0.9	/	0.1	/	/
COc1ccc(NC(=O)CN2CCC(C)CC2)c([N+](=O)[O-])c1	5.3	-0.4	-0.4	0.0	-0.5	19.4
O=C1c2cccc3cccc(c23)C(=O)N1c1ccccc1Cl	-3.4	1.0	0.0	0.5	6.5	9.8
c1ccc2c(c1)[nH]c1c(N3CCCC3)ncnc12	2.0	1.2	-2.9	-0.2	64.7*	24.0
CCCCN(Cc1ccc(C(=O)N[C@H](C(=O)O)C(C)C)cc1)C(=O)C(c1ccccc1)c1ccccc1	-0.8	0.1	-2.4	0.2	-1.2	3.2
O=C(Nc1ccc2c(c1)OCO2)c1cccc(S(=O)(=O)N2CCCC2)c1	-2.0	0.4	-2.0	-0.6	107.1*	-1.3
COC(=O)[C@]12C[C@H](CC(=O)NCc3cccc4ccccc34)C(=O)N(CCC3=CCCCC3)C1=C[C@H](C(C)(C)C)O[C@@H]2C	/	0.1	/	/	/	/
Cc1ccsc1/C=N/Nc1nc(Cl)c(Cl)cc1Cl	-3.1	1.1	1.7	-0.5	63.0*	5.7
O=C1Nc2c(ccc(Cl)c2Cl)C(=O)C1(F)c1ccccc1 (centres undefined)	6.7	-0.2	-4.7	0.7	92.3*	14.5
N/C(=N\OC(=O)c1ccc2c(c1)OCO2)c1cccnc1	-0.1	-0.7	-3.8	-0.8	67.2*	19.1
O=C(NC1CCCCC1)OC[C@@H]1CSCCS(=O)(=O)N1	/	2.0	/	/	/	/
COC(=O)C1=C(C)N(Cc2cccc(C(F)(F)F)c2)C(=NCc2ccc3c(c2)OCO3)NC1c1ccc(F)cc1 (centres undefined)	/	-0.9	/	/	/	/
N#C/C(=C/c1ccccc1[N+](=O)[O-])c1nc(C2CC2)cs1	3.0	1.2	-9.6	-0.4	71.3*	4.1
O=C(O)CCCC(=O)Nc1ccc(Br)cc1	2.7	-1.0	-0.9	-0.6	-1.0	36.5
CC(OC(=O)c1ccc(Cl)cc1)C(=O)NCC1CCCCC1 (centres undefined)	5.0	0.7	-3.8	-0.4	-0.5	/
CC(Oc1cccc(Br)c1)C(=O)NNC(=O)CCNC(=O)c1ccccc1Cl (centres undefined)	3.4	-0.8	-4.6	-0.3	-0.5	/
COc1ccc(/C=N/n2c(=O)[nH]c3c([nH]c4ccc(Cl)cc43)c2=O)cc1CN1CCCCC1	1.8	-0.5	-2.7	4.1	17.1	22.0
Cc1csc(N/N=C/c2c(F)cccc2Cl)n1	-3.8	1.4	-4.7	-0.1	57.2*	-18.6
O=[N+]([O-])c1cccc(N/N=C/c2cccc3ccccc23)c1	-5.0	1.6	0.1	0.4	61.4*	28.8
N/C(=N\OC(=O)c1ccc(Cl)cc1Cl)c1ccncc1	-2.5	0.8	-7.0	-0.6	0.7	20.9
CN1C(=O)/C(=C/c2cn(CC(=O)NCc3ccco3)c3ccccc23)NC1=S	/	0.4	/	/	58.4*	/
O=C(O)CN1C(=O)/C(=C2\C(=O)N(Cc3ccccc3Cl)c3ccccc32)SC1=S	-1.7	0.6	-1.7	-1.5	60.1*	16.8
COCCN(CCOC)c1nc(-c2ccccc2)nc2ccccc12	-0.4	1.1	-2.9	-0.4	/	29.6
CC(=O)Nc1nc2ccccc2n1CCOc1ccccc1	-5.1	-1.1	-11.5	1.6	5.3	18.0
CN1C(=O)C(CC#N)(C2(CC#N)C(=O)N(C)c3ccccc32)c2ccccc21 (centres undefined)	-1.4	-0.8	-1.7	-0.1	/	/
SMILES	HTR2A ag	MsrA inh	MsrA act	TbMetRS inhib	AHR activator	AI-2 QS modul
CCOc1ccccc1NC(=O)c1cc(=O)[nH]c2ccc(S(=O)(=O)N3CCOCC3)cc12	3.7	0.8	-2.0	-0.3	56.7*	/
O=C(NC1CCCCCC1)C1CCCN(S(=O)(=O)c2cnc[nH]2)C1 (centres undefined)	23.6*	0.7	-3.0	0.0	1.4	29.1
CS(=O)(=O)c1ccccc1-c1nc(-c2ccc(C(F)(F)F)cc2)no1	-1.5	0.5	-1.6	-1.1	-7.3	-4.9
O=C(Nc1ccc2c(c1)OCCO2)c1ccc2ccccc2n1	-2.9	0.4	-0.7	-0.8	51.8*	13.9
CCC(=O)Nc1nc(C)c(-c2csc(Nc3ccccn3)n2)s1	-5.4	1.0	-7.2	-1.1	24.4	15.1
COc1ccc(C(=O)NC(C)c2cccnc2)cc1S(=O)(=O)N(C)Cc1ccccc1 (centres undefined)	-0.7	1.4	-1.3	-0.4	2.2	/
O=C(/C=C/c1ccco1)Nc1ccccc1N1CCCC1	-4.9	0.7	-2.3	0.3	72.5*	19.3
CCCC(C)C(=O)Nc1nc(C)c(-c2csc(Nc3ccc(Cl)cc3)n2)s1 (centres undefined)	-1.0	0.4	1.0	-0.1	78.7*	22.7
O=C(Nc1ccc(Br)cc1)c1csc(-c2ccncc2)n1	-4.8	-0.6	-2.1	0.6	52.7*	14.4
